Experimental data as given in ChEMBL document CHEMBL4138168, “Design and synthesis of novel thiobarbituric acid derivatives targeting both wild-type and BRAF-mutated melanoma cells” (Eur J Med Chem, 2018).

Experiments:
Type in all cases: functional, cell-based
UACC-903 = assay: Cytotoxicity against human UACC-903 cells assessed as cell viability at 25 uM after 48 hrs by MTT assay relative to control; details: UACC-903, 48 h
Method in brief: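 MCF10A normal breast epithelial cells were kept in MEGM mammary epithelial medium; the cancer lines were in DMEM with 10% FBS, 37 °C. OD at 570 nm with 630 nm background, expressed relative to control.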

CHL-1 = assay: Antiproliferative activity against human CHL-1 cells harboring wild type BRAF after 72 hrs by MTT assay; details: CHL-1, 72 h
Method in brief: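 Cells (CHL-1) cultured in DMEM with 10% FBS at 37 °C and treated with compound for 72 h. Viability measured by MTT uptake: 3 h with MTT, DMSO solubilisation, absorbance at 570 nm with 630 nm background subtraction. IC50 taken as the mean of triplicates from at least two independent experiments.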

MDA-MB-231 = assay: Antiproliferative activity against ER/PR/HER2 deficient human MDA-MB-231 cells after 48 hrs by MTT assay; details: MDA-MB-231, 48 h
Method in brief: (§1)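 3,000 cells per well, grown at 37 °C (DMEM with 10% FBS and penicillin/streptomycin; HCT116 in McCoy's 5A). Cells exposed in triplicate to 0.5–25 μM compound for 48 h. MTT (5 mg/mL PBS stock) added for 3 h, formazan dissolved in DMSO, OD read at 570 nm minus 630 nm background. IC50 from non-linear regression of two independent experiments.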

MCF7 = assay: Antiproliferative activity against human MCF7 cells expressing ER/PR/HER2 after 48 hrs by MTT assay; details: MCF7, 48 h; method in brief: as §1
HCT-116 = assay: Antiproliferative activity against human HCT116 cells after 48 hrs by MTT assay; details: HCT-116, 48 h; method in brief: as §1
PANC-1 = assay: Antiproliferative activity against human PANC1 cells after 48 hrs by MTT assay; details: PANC-1, 48 h; method in brief: as §1

Structure (SMILES) | IC50 (UACC-903) | IC50 (CHL-1) | IC50 (MDA-MB-231) | IC50 (MCF7) | IC50 (HCT-116) | IC50 (PANC-1)
C=CCN1C(=O)C(=C/C=C/c2ccccc2)C(=O)N(CC=C)C1=S | 18.1 µM | 8.1 µM | – | – | – | –
O=C1NC(=[Se])NC(=O)C1=C/C=C/c1ccco1 | 2.3 µM | 9.7 µM | – | – | – | –
O=C1NC(=S)NC(=O)C1=C/C=C/c1ccccc1 | 9.1 µM | 10.6 µM | – | – | – | –
O=C1NC(=S)NC(=O)C1=C/C=C/C=C/c1ccccc1 | 6.5 µM | – | – | – | – | –
C=CCN1C(=O)/C(=C\C=C\c2ccco2)C(=O)N(CC)C1=S | 14.5 µM | 18.9 µM | – | – | – | –
CCN1C(=O)/C(=C\C=C\c2ccco2)C(=O)NC1=S | 16.2 µM | 13.9 µM | – | – | – | –
CCN1C(=O)/C(=C\C=C\c2cccs2)C(=O)NC1=S | 4.6 µM | – | 8.5 µM | 24 µM | 8.3 µM | 20.5 µM
CCN1C(=O)/C(=C/C=C/c2cccc3ccccc23)C(=O)NC1=S | 23.4 µM | – | – | – | – | –
CCN1C(=O)/C(=C\C=C\c2ccccc2)C(=O)NC1=S | 8 µM | 6.2 µM | – | – | – | –
CCN1C(=O)\C(=C/C=C/C=C/c2ccco2)C(=O)NC1=S | 7.6 µM | – | – | – | – | –
C=CCN1C(=O)/C(=C\C=C\c2cccs2)C(=O)N(CC)C1=S | 6.1 µM | – | – | – | – | –
O=C1NC(=S)NC(=O)C1=C/C=C/c1cccnc1 | 18.4 µM | – | – | – | – | –
CCN1C(=O)C(=C/C=C/c2ccco2)C(=O)N(CC)C1=S | 18.8 µM | 8.6 µM | – | – | – | –
CCN1C(=O)C(=C/C=C/c2ccccc2)C(=O)N(CC)C1=S | 15.2 µM | 8.8 µM | – | – | – | –
O=C1NC(=[Se])NC(=O)C1=C/C=C/c1ccccc1 | 13.6 µM | 9.4 µM | – | – | – | –
C=CCN1C(=O)C(=C/C=C/c2ccco2)C(=O)N(CC=C)C1=S | 17.6 µM | 8 µM | – | – | – | –
O=C1NC(=[Se])NC(=O)C1=C/C=C/c1cccs1 | 7.8 µM | 6.3 µM | – | – | – | –
C=CCN1C(=O)/C(=C\C=C\c2cccs2)C(=O)NC1=S | 6.7 µM | 7.5 µM | – | – | – | –
O=C1NC(=S)NC(=O)C1=C/C=C/c1ccco1 | 8 µM | 8.5 µM | 16.5 µM | 27.9 µM | 20.1 µM | 24.4 µM
C=CCN1C(=O)/C(=C\C=C\c2ccccc2)C(=O)N(CC)C1=S | 21 µM | – | – | – | – | –
CN1C(=O)/C(=C\C=C\c2cccs2)C(=O)NC1=S | 5.5 µM | 4.7 µM | 8.6 µM | 23.5 µM | 18.2 µM | 21 µM
O=C1NC(=S)NC(=O)C1=C/C=C/c1cccc2ccccc12 | 4.2 µM | – | 4.5 µM | – | 3.6 µM | 7.9 µM
